Compounds with a hit are over-represented: about 3.2% of the library has one in this group of screens.
NR2E3 ag-1: NR2E3 agonists in two-hybrid cells, primary screen, cell-based, luminescence, CHO-S, Gal4-NCOR/VP16-NR2E3 | Photoreceptor-specific nuclear receptor (Homo sapiens), Q9Y5X4 | luciferase | inhibition of corepressor binding, % at 3.98 µM | actives 0.35% (n = 360,000);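 active means inhibition above the mean of all tested compounds plus 3 SD, cut at about 70% in these data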;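 further: 0% = DMSO with NR2E3 transfected cells and 100% = cells lacking NR2E3 construct; higher means lower luciferase signal from less NR2E3 corepressor binding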
Target sequence (Q9Y5X4 whole entry, looked up, the tested form may be a part): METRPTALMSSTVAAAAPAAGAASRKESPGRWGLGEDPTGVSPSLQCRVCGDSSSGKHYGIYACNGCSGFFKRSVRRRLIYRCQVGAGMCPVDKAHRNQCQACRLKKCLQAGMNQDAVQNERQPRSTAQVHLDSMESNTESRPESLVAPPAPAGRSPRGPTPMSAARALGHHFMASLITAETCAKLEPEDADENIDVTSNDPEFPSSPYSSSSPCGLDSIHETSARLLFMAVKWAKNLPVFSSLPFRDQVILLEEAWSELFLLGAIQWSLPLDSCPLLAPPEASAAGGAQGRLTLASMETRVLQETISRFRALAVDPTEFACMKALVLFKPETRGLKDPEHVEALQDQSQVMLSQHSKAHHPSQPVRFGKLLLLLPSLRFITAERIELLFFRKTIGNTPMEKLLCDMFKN
DAX1 inh-1: DAX1 (NR0B1) inhibitors, primary screen, cell-based, HEK293, Gal4-DAX1, luciferase luminescence | inhibition, % at 6.75 µM | HEK293 Gal4-DAX1 luciferase reporter | actives 0.99% (n = 340,000);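 active means inhibition above the mean over all tested compounds plus 3 SD, cut at about 4.2% in these data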;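 further: 0% = DAX1-transfected cells with DMSO and 100% = empty-vector control cells with DMSO; inhibition shows as a rise in luminescence from relieved DAX1 repression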
DAX1 inh-2: DAX1 (NR0B1) inhibitors on StAR promoter, primary screen, cell-based, luminescence, SF-1 (NR5A1), full-length DAX-1. HEK293T StAR-luciferase reporter, SF-1/DAX-1 repression relief. inhibition, % at 6.8 µM. actives 1.1% (n = 370,000). AID 652010, 2013;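 active means inhibition above the mean over all tested compounds plus 3 SD, cut at about 3.6% in these data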;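 further: 0% = DAX-1 cells with DMSO and 100% = cells lacking DAX-1 with DMSO; higher inhibition means more luminescence from relief of DAX-1 repression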
SMARCA2 act: SMARCA2 (BRM) function activators, primary screen, cell-based, luminescence, high throughput; activation, % at 9.1 µM; MG213 cells, MMTV-luciferase reporter, dexamethasone, overnight; AID 652017, 2013; actives 1% (n = 370,000); in the data active means activation above about 7.8%;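 further: 0% = vehicle wells and 100% = reference activator wells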
GASC-1 inh: inhibitors of GASC-1 histone demethylase, primary screen, biochemical, fluorescence, DELFIA europium; GST-JMJD2C(1-420) H3K9me3 demethylation; inhibition, % at 2.35 µM; actives 0.069% (n = 330,000); AID 2099, 2009;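 active means more than half of a compound's replicate wells show inhibition beyond 50%, single wells judged on their own value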;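 further: signal counts dimethyl H3K9 product captured on neutravidin plate; 0% = median of DMSO wells and 100% = 0.3 times that DMSO median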
NR2E3 ag-2: inhibitors of NR2E3-RetCOR corepressor binding, primary screen, NR2E3 agonist project, biochemical, TR-FRET, GST-NR2E3, biotin-RetCOR. actives 0.12% (n = 320,000). inhibition of corepressor binding, % at 4.78 µM. 1536-well. Photoreceptor-specific nuclear receptor (Homo sapiens), Q9Y5X4;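 active means percent inhibition above the cutoff of mean plus 3 SD of all tested compounds, set per screening campaign, cut at about 20% in these data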;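 further: 0% = DMSO wells and 100% = biotin wells as full block of FRET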
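Assay system: NR2E3–RetCOR corepressor complex. Quantity: 1.35 nM GST-NR2E3. Buffer or medium: pH 7.5 Tris-based buffer. Reagent: biotinylated RetCOR corepressor at 7 nM final. Schedule: 5 h at 4 °C. Detection: TR-FRET, emission read at 617 and 671 nm. Replicates: one well per compound, singlicate testing.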
NR2E3 ag conf: NR2E3 agonist confirmation in cells, cell-based, luminescence, CHO-S two-hybrid; inhibition, % at 3.98 µM; shares compounds with NR2E3 ag-1; AID 624378, 2012; CHO-S mammalian two-hybrid NR2E3-NCOR, luciferase luminescence; actives 51% (n = 2,300);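 active means average inhibition above a cutoff equal to the mean inhibition of all tested compounds plus one SD, cut at about 70% in these data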;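 further: 0% = DMSO in NR2E3 cells and 100% = DMSO in cells lacking NR2E3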
VP16 counter: GAL4-VP16 reporter modulators, confirmation, counter-screen for NR2E3 agonist project, cell-based, luminescence, CHO-S, high throughput | actives 29% (n = 2,300) | CHO-S GAL4-VP16 luciferase reporter | shares compounds with NR2E3 ag-1 | inhibition, % at 3.98 µM;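 active means mean inhibition above a cutoff equal to the average over all tested compounds plus one standard deviation, cut at about 70% in these data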;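 further: luciferase from a UAS reporter driven by GAL4-VP16 transactivation; 0% = DMSO with VP16-transfected cells and 100% = DMSO with cells lacking VP16; higher means less reporter light so more repression of VP16 activity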
Starred values were filed as active, the others as inactive; . = not tested or not shown.

SMILES	NR2E3 ag-1	DAX1 inh-1	DAX1 inh-2	SMARCA2 act	GASC-1 inh	NR2E3 ag-2	NR2E3 ag conf	VP16 counter
CS(=O)(=O)N1CCc2cc(S(=O)(=O)Nc3ccc4c(c3)OCCO4)ccc21	53	-3	-2	-4	12	0	44	33
COc1ccc(/C(C)=N/NC(=O)c2ccncc2)cc1	-9	2	0	0	-3	1	.	.
O=C(CCCN1C(=O)/C(=C/c2ccc3c(c2)OCO3)SC1=S)Nc1ccc(C(=O)O)cc1	51	-1	-2	-7	3	2	34	64
CCn1c(SCC(=O)Nc2ccc(C(C)=O)cc2)nc2nc3c(cc2c1=O)COC(C)(C)C3	-36	2	0	0	2	4	.	.
COc1ccccc1C(=O)Nc1nc2ccccc2[nH]1	82*	-4	-2	-10	-1	0	77*	42
O=C(NCCCCCCNC(=O)c1ccccc1O)c1ccccc1O	67	-2	-1	-1	-4	1	88*	63
O=C(Nc1ccccc1)N1CCC(=S)Nc2ccccc21	9	-1	0	5	-1	-1	.	.
O=C(NC1CCCC1)C1(C(=O)C2CC2)CC(c2ccccn2)=NO1 (stereo not given)	.	.	0	1	.	.	.	.
CCOC(=O)N1CCN(C(=O)C[C@H]2C[C@@]3(C(=O)OC)C(=C[C@H](C(C)(C)C)O[C@@H]3C)N(Cc3cccc4ccccc34)C2=O)CC1	.	.	-1	-6	.	.	.	.
C[C@@H]1CCN(C2CC2)S(=O)(=O)c2ccc(N3CC[C@H](N(C)C)C3)cc2O1	.	.	-2	0	.	.	.	.
O=C(NCc1cccnc1)/C(=C\c1ccc(-c2cccc(Cl)c2)o1)S(=O)(=O)c1ccccc1	91*	-5	-4	-2	4	2	63	-24
O=C(c1cncc(Br)c1)N1CCCc2ccccc21	74*	0	0	2	5	-2	-3	11
COc1ccc([C@@]23Oc4cc(OC)cc(OC)c4[C@]2(O)[C@H](O)[C@H](C(=O)N(C)C)[C@H]3c2ccccc2)cc1	101*	-6	-7	-10	.	.	98*	96*
O=c1oc2ccccc2c(Nc2cccc3ccccc23)c1[N+](=O)[O-]	50	0	0	-4	-2	-4	66	30
CCOc1ccc(OCc2ccc(C(=O)N3CCCC3)o2)cc1	-33	-1	0	0	3	0	.	.
O=C(CCc1ccccc1)N/N=C/c1cccc([N+](=O)[O-])c1	5	2	0	-4	0	1	.	.
CSc1ccc(COC(=O)c2cc([N+](=O)[O-])ccc2N2CCOCC2)cc1	61	-1	3	-4	-1	-1	12	27
COc1ccc(NC(=O)c2sc(=O)n(Cc3cccc(C(F)(F)F)c3)c2C)cc1OC	55	.	-1	-2	.	.	73*	39
CC(C)(C)c1ccc(S(=O)(=O)N2CCCC(C(=O)NCCN3CCC(Cc4ccccc4)CC3)C2)cc1 (stereo not given)	.	.	-1	-8	.	.	.	.
COc1cc(OC)c(OC)cc1CNC(=O)c1ccc(COc2ccccc2)cc1	58	-2	-1	-3	4	2	37	39
COc1nc(OC)nc(N2CCC(C(=O)N(C)Cc3ccccc3F)CC2)n1	.	.	-1	2	.	.	.	.
